# The source made the active and inactive calls. The rule behind the calls is not given here.
# Tests used:
# [1] = (§1) Displacement of [125I]-Tyr6, His5 from human LHRH1 receptor expressed in HEK 293 cells after 16 to 19 hrs by gamma counter; format: cell-based; details: hek293
# Method in brief: (§2)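 Competition binding on membranes from HEK 293 cells stably expressing human LHRH-I receptor, in HEPES buffer with CaCl2, MgCl2 and 0.5% BSA, pH 7.4. Radioligand was 120,000–240,000 cpm [125I-Tyr6,His5]LHRH with rising peptide concentrations, 16–19 h at 4 °C. Samples were filtered on PEI-soaked GF/C and gamma counted. Data were fitted to a one-site model by nonlinear regression; 3–4 experiments.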
# HEK293 = test: as §1; format: cell-based; method in brief: as §2
# [2] = Metabolic stability in mouse renal epithelial cell membranes assessed as compound remaining at 10 nM measured at 30 mins; format: ADME, cell-based; details: for remaining at 0.5 h, 0.01 µM: renal epithelial cell membranes, read-out: Stability
# Method in brief: (§3)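 Mouse kidney membranes (100,000 × g pellet) in 20 mM phosphate/100 mM NaCl, pH 7.4, at 4 mg/ml protein, incubated with 10 nM peptide at 37 °C with shaking. Sampling at 0, 30, 60 and 120 min was stopped with acetonitrile. LC-MS/MS (MRM) peak areas are expressed relative to t = 0 (100%).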
# [3] = Half life in overnight fasted C57BL/6N mouse at 1 mg/kg, ip; format: ADME, organism-based; set-up: dose 1 mg/kg, route intraperitoneal; details: in vivo
# Method in brief: (§4)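 Male C57BL/6 mice, fasted 12 h overnight, given 1 mg kg-1 i.p. in saline. Blood was taken by cardiac puncture under isoflurane at 1, 2, 4 and 6 h post-dose (n = 5). Plasma was deproteinized and peptide was quantified by LC-MS/MS (MRM) against an internal standard using nine-point calibration curves. Parameters were derived from the plasma concentration–time data.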
# Mus musculus [4] = test: Agonist activity at LHRH1 receptor in C57BL/6N mouse assessed as release of testosterone in plasma at 100 ug/kg, ip in presence of cetrorelix; format: functional, organism-based
# Method in brief: (§5)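 Male C57BL/6N mice first received cetrorelix 1 mg kg-1 i.p. After 15 min, peptide was given i.p. at 1 or 100 µg kg-1 (n = 5). Plasma testosterone was quantified by LC-MS/MS with a dexamethasone internal standard.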
# [5] = Metabolic stability in mouse renal epithelial cell membranes assessed as compound remaining at 10 nM measured at 120 mins; format: ADME, cell-based; details: read-out: Stability; method in brief: as §3
# [6] = Tmax in overnight fasted C57BL/6N mouse at 1 mg/kg, ip; format: ADME, organism-based; set-up: dose 1 mg/kg, route intraperitoneal; details: in vivo; method in brief: as §4
# [7] = AUC in overnight fasted C57BL/6N mouse at 1 mg/kg, ip; format: ADME, organism-based; set-up: dose 1 mg/kg, route intraperitoneal; details: plasma; method in brief: as §4
# [8] = Metabolic stability in overnight fasted C57BL/6N mouse plasma assessed as compound remaining at 50 ng/mL, ip; format: ADME, cell-free; details: read-out: Stability
# Method in brief: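 Recovery of spiked peptide from mouse plasma at 5 and 50 ng/mL. Plasma was extracted by protein precipitation and analysed by LC-MS/MS with an internal standard.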
# [9] = Cmax in overnight fasted C57BL/6N mouse at 1 mg/kg, ip; format: ADME, organism-based; set-up: dose 1 mg/kg, route intraperitoneal; details: in vivo; method in brief: as §4
# Plasma = test: Metabolic stability in overnight fasted C57BL/6N mouse plasma at 1 mg/kg, ip; format: ADME, organism-based; set-up: dose 1 mg/kg, route intraperitoneal; details: in vivo
# Method in brief: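 Plasma peptide stability in vivo: fasted male C57BL/6 mice received 1 mg kg-1 i.p. in saline. Cardiac-puncture plasma was collected at 1, 2, 4 and 6 h (n = 5). Peptide was measured by LC-MS/MS after protein precipitation.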
# Mus musculus [10] = test: Agonist activity at LHRH1 receptor in C57BL/6N mouse assessed as release of testosterone in plasma at 100 ug/kg, ip; format: functional, organism-based
# Method in brief: (§6)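 Male C57BL/6N mice were pretreated i.p. with saline. After 15 min, peptide was given i.p. at 1 or 100 µg kg-1 (n = 5). Plasma testosterone was measured by LC-MS/MS with a dexamethasone internal standard.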
# Mus musculus [11] = test: Agonist activity at LHRH1 receptor in C57BL/6N mouse assessed as testosterone AUC (1 to 6 hrs) at 1 mg/kg, ip; format: functional; details: route intraperitoneal
# Method in brief: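 Male C57BL/6N mice were dosed 1 mg kg-1 i.p. with saline vehicle controls (n = 5). Cardiac-puncture plasma was taken at 1, 2, 4 and 6 h. Testosterone was quantified by LC-MS/MS with a dexamethasone internal standard, calibrated 0.05–100 ng mL-1. AUC was computed over 1–6 h; mean ± SD.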
# [12] = Drug excretion in overnight fasted C57BL/6N mouse assessed as elimination rate constant at 1 mg/kg, ip; format: ADME, organism-based; set-up: dose 1 mg/kg, route intraperitoneal; details: in vivo, read-out: Drug excretion (converted); method in brief: as §4
# [13] = Analytical recovery in overnight fasted C57BL/6N mouse plasma assessed as compound recovered at 5 ng/mL, ip
# Mus musculus [14] = test: Agonist activity at LHRH1 receptor in C57BL/6N mouse assessed as release of testosterone in plasma at 1 ug/kg, ip; format: functional, organism-based; method in brief: as §6
# Mus musculus [15] = test: Agonist activity at LHRH1 receptor in C57BL/6N mouse assessed as release of testosterone in plasma at 1 ug/kg, ip in presence of cetrorelix; format: functional, organism-based; method in brief: as §5
compound,measurement,setting,value
CC(C)C[C@@H]1NC(=O)[C@@H](CC(C)C)NC(=O)[C@H](Cc2ccc(O)cc2)NC(=O)[C@H](CO)NC(=O)[C@H](Cc2c[nH]c3ccccc23)NC(=O)[C@H](Cc2cnc[nH]2)NC(=O)[C@@H]2CCCN2C(=O)CCCCCNC(=O)C[C@H](C)NC(=O)[C@@H]2CCCN2C(=O)[C@H](CCCNC(=N)N)NC1=O,pIC50,[1],5.31
same,inhibition,HEK293,Dose-dependent effect
same,"remaining at 0.5 h, 0.01 µM",[2],72%
COc1ccc(C[C@@H]2NC(=O)[C@H](CO)NC(=O)[C@H](Cc3c[nH]c4ccccc34)NC(=O)[C@H](Cc3cnc[nH]3)NC(=O)[C@@H]3CCCN3C(=O)CCCCCNC(=O)C[C@H](C)NC(=O)[C@@H]3CCCN3C(=O)[C@H](CCCNC(=N)N)NC(=O)[C@H](CC(C)C)NC(=O)[C@@H](CC(C)C)NC2=O)cc1,pIC50,[1],5.54
same,inhibition,HEK293,Dose-dependent effect
same,"remaining at 0.5 h, 0.01 µM",[2],90%
CC(C)C[C@H](NC(=O)CNC(=O)[C@H](Cc1ccc(O)cc1)NC(=O)[C@H](CO)NC(=O)[C@H](Cc1c[nH]c2ccccc12)NC(=O)[C@H](Cc1cnc[nH]1)NC(=O)[C@@H]1CCC(=O)N1)C(=O)N[C@@H](CCCNC(=N)N)C(=O)N1CCC[C@H]1C(=O)NCC(N)=O [GONADORELIN],inhibition,HEK293,Dose-dependent effect
same,Stability,"[2]; epithelial cell, 0.5 h, 0.01 µM",Unstable
CC(C)C[C@@H]1NC(=O)[C@@H](CC(C)C)NC(=O)[C@H](Cc2ccc(O)cc2)NC(=O)[C@H](CO)NC(=O)[C@H](Cc2c[nH]c3ccccc23)NC(=O)[C@H](Cc2cnc[nH]2)NC(=O)[C@@H]2CCCN2C(=O)C[C@H](C)NC(=O)[C@@H]2CCCN2C(=O)[C@H](CCCNC(=N)N)NC1=O,half-life,[3],30 min
same,pIC50,[1],6.17
same,inhibition,HEK293,Dose-dependent effect
same,Activity,Mus musculus [4],inactive
same,"remaining at 2 h, 0.01 µM",[5],100%
same,Tmax,[6],1 h
same,AUC,[7],808 ng·h/mL
same,remaining at 50 ng/mL,[8],> 90%
same,Cmax,[9],834 ng/mL
same,Stability,Plasma,Stable
same,Activity,Mus musculus [10],Active
same,Activity,Mus musculus [11],61.1 ng·h/mL
same,"remaining at 0.5 h, 0.01 µM",[2],100%
same,k el,[12],0.000278 s⁻¹
same,recovered at 5 ng/mL,[13],> 90%
COc1ccc(C[C@@H]2NC(=O)[C@H](CO)NC(=O)[C@H](Cc3c[nH]c4ccccc34)NC(=O)[C@H](Cc3cnc[nH]3)NC(=O)[C@@H]3CCCN3C(=O)CC(C)NC(=O)[C@@H]3CCN3C(=O)[C@H](CCCNC(=N)N)NC(=O)[C@H](CC(C)C)NC(=O)[C@@H](CC(C)C)NC2=O)cc1 (some centres not stated),pIC50,[1],5.82
same,inhibition,HEK293,Dose-dependent effect
same,"remaining at 0.5 h, 0.01 µM",[2],90%
COc1ccc(C[C@@H]2NC(=O)[C@H](CO)NC(=O)[C@H](Cc3c[nH]c4ccccc34)NC(=O)[C@H](Cc3cnc[nH]3)NC(=O)[C@@H]3CCCN3C(=O)CNC(=O)[C@@H]3CCN3C(=O)[C@H](CCCNC(=N)N)NC(=O)[C@H](CC(C)C)NC(=O)[C@@H](Cc3c[nH]c4ccccc34)NC2=O)cc1,pIC50,[1],5.58
same,inhibition,HEK293,Dose-dependent effect
same,"remaining at 0.5 h, 0.01 µM",[2],68%
CCNC(=O)[C@@H]1CCCN1C(=O)[C@H](CCCNC(=N)N)NC(=O)[C@H](CC(C)C)NC(=O)[C@@H](CC(C)C)NC(=O)[C@H](Cc1ccc(O)cc1)NC(=O)[C@H](CO)NC(=O)[C@H](Cc1c[nH]c2ccccc12)NC(=O)[C@H](Cc1c[nH]cn1)NC(=O)[C@@H]1CCC(=O)N1 [LEUPROLIDE],half-life,[3],42 min
same,pIC50,[1],9.12
same,inhibition,HEK293,Dose-dependent effect
same,Activity,Mus musculus [14],Active
same,Activity,Mus musculus [15],inactive
same,AUC,[7],138 ng·h/mL
same,remaining at 50 ng/mL,[8],> 90%
same,Cmax,[9],190 ng/mL
same,Stability,Plasma,Stable
same,Activity,Mus musculus [11],244.1 ng·h/mL
same,"remaining at 0.5 h, 0.01 µM",[2],3%
same,k el,[12],0.000278 s⁻¹
same,recovered at 5 ng/mL,[13],> 90%

# Source: ChEMBL document CHEMBL2150946, “Rationally designed cyclic analogues of luteinizing hormone-releasing hormone: enhanced enzymatic stability and biological properties” (Eur J Med Chem, 2012)
